This is an account of results in ChEMBL document CHEMBL4017533, “Molecular Recognition of Agonists and Antagonists by the Nucleotide-Activated G Protein-Coupled P2Y2 Receptor” (J Med Chem, 2017).

The subject of assay [1] is P2Y purinoceptor 2 (Homo sapiens), P41231 [Y114F]. Kind of assay: Antagonist activity at […] P2Y2 receptor Y114F mutant (unknown origin) expressed in human 1321N1 astrocytoma cells assessed as inhibition of UTP-induced increase in intracellular calcium mobilization preincubated for 30 mins followed by UTP addition measured after 1 hr by Fluo-4 AM dye based fluorescence assay. Format: functional, cell-based. An outline of the steps: (§1)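 Stably transduced 1321N1 cells expressing wt or mutant human P2Y2R were loaded with fluo-4 AM/Pluronic F-127 in HBSS for 1 h. Test compound was preincubated for 30 min, then UTP was injected at the EC80 determined for each cell line. Calcium fluorescence was read at ex 488/em 525 nm. IC50 was obtained by nonlinear regression, n ≥ 3.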
Background: A change in cytosolic calcium serves as a functional read-out for many receptors and channels.

Assay [2] deals with T1, P2Y purinoceptor 2 (Homo sapiens, UniProt P41231). Kind of assay: Antagonist activity at wild type P2Y2 receptor (unknown origin) expressed in human 1321N1 astrocytoma cells assessed as inhibition of UTP-induced increase in intracellular calcium mobilization preincubated for 30 mins followed by UTP addition measured after 1 hr by Fluo-4 AM dye based fluorescence assay. Format: functional, cell-based. The essentials: as §1
T1 sequence (P41231 whole entry): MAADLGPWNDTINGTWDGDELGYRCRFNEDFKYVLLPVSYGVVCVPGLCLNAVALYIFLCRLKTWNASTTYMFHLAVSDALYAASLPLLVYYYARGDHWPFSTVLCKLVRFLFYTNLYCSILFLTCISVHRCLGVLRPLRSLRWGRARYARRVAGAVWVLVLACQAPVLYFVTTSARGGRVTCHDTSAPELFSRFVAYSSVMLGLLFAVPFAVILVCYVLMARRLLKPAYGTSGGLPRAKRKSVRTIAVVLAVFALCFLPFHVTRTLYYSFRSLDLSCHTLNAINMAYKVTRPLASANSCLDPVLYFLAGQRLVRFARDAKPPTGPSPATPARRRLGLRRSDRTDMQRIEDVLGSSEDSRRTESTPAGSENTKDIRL

The species named for assay [3] is Homo sapiens. Kind of assay: Antagonist activity at […] P2Y2 receptor R194H mutant (unknown origin) expressed in human 1321N1 astrocytoma cells assessed as inhibition of UTP-induced increase in intracellular calcium mobilization preincubated for 30 mins followed by UTP addition measured after 1 hr by Fluo-4 AM dye based fluorescence assay. Format: cell-based. An outline of the steps: as §1

The species named for assay [4] is Homo sapiens. Kind of assay: Antagonist activity at […] P2Y2 receptor Y114A mutant (unknown origin) expressed in human 1321N1 astrocytoma cells assessed as inhibition of UTP-induced increase in intracellular calcium mobilization preincubated for 30 mins followed by UTP addition measured after 1 hr by Fluo-4 AM dye based fluorescence assay. Format: cell-based. The essentials:
as §1

For assay [5], the species on record is Homo sapiens. The experiment in a line: Selectivity ratio of EC50 for P2Y2 receptor S193A mutant (unknown origin) to EC50 for wild type P2Y2 receptor (unknown origin).
The target in assay [6] is T1, P2Y purinoceptor 2. The experiment in a line: Agonist activity at wild type P2Y2 receptor (unknown origin) expressed in human 1321N1 astrocytoma cells assessed as increase in intracellular calcium mobilization after 1 hr by Fluo-4 AM dye based fluorescence assay. It is filed as functional, cell-based. An outline of the steps: (§2)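 Human 1321N1 astrocytoma cells stably carrying wt or point-mutant human P2Y2R, introduced by retrovirus and selected with G418, plated at 50000 cells/well the day before. Cells loaded with fluo-4 AM plus Pluronic F-127 in HBSS for 1 h, then washed. Agonist added at graded concentrations, fluorescence read at ex 488/em 525 nm. […] Carbachol 100 μM acting on endogenous M3 served as the maximum reference.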

Assay [7] is filed under the species Homo sapiens. The experiment in a line: Selectivity ratio of EC50 for P2Y2 receptor Y288F mutant (unknown origin) to EC50 for wild type P2Y2 receptor (unknown origin).
Assay [8] addresses P2Y purinoceptor 2 (Homo sapiens, UniProt P41231, S193A). The experiment in a line: Agonist activity at P2Y2 receptor S193A mutant (unknown origin) expressed in human 1321N1 astrocytoma cells assessed as increase in intracellular calcium mobilization after 1 hr by Fluo-4 AM dye based fluorescence assay. Format: functional, cell-based. The essentials:
as §2

For assay [9], the species on record is Homo sapiens. Kind of assay: Selectivity ratio of EC50 for P2Y2 receptor R272A mutant (unknown origin) to EC50 for wild type P2Y2 receptor (unknown origin).
For assay [10], the species on record is Homo sapiens. Kind of assay: Selectivity ratio of EC50 for P2Y2 receptor R194A mutant (unknown origin) to EC50 for wild type P2Y2 receptor (unknown origin).
Assay [11] deals with P2Y purinoceptor 2 (Homo sapiens), P41231 [R265A]. Kind of assay: Agonist activity at P2Y2 receptor R265A mutant (unknown origin) expressed in human 1321N1 astrocytoma cells assessed as increase in intracellular calcium mobilization after 1 hr by Fluo-4 AM dye based fluorescence assay. Format: functional, cell-based. An outline of the steps:
as §2

The target of assay [12] is P2Y purinoceptor 2 (Homo sapiens, UniProt P41231, H184A). The experiment in a line: Agonist activity at P2Y2 receptor H184A mutant (unknown origin) expressed in human 1321N1 astrocytoma cells assessed as increase in intracellular calcium mobilization after 1 hr by Fluo-4 AM dye based fluorescence assay. Format: functional, cell-based. An outline of the steps: as §2
P2Y purinoceptor 2 (Homo sapiens, UniProt P41231, H184A), sequence (P41231 whole entry H184A): as the sequence (P41231 whole entry) above, with H184A counted along it
For assay [13], the species on record is Homo sapiens. Kind of assay: Selectivity ratio of EC50 for P2Y2 receptor R194H mutant (unknown origin) to EC50 for wild type P2Y2 receptor (unknown origin).
The species entered for assay [14] is Homo sapiens. The experiment in a line: Agonist activity at P2Y2 receptor R194A mutant (unknown origin) expressed in human 1321N1 astrocytoma cells assessed as increase in intracellular calcium mobilization after 1 hr by Fluo-4 AM dye based fluorescence assay. It is filed as cell-based. An outline of the steps:
as §2

The subject of assay [15] is P2Y purinoceptor 2 (Homo sapiens), P41231 [Y288A]. Kind of assay: Agonist activity at P2Y2 receptor Y288A mutant (unknown origin) expressed in human 1321N1 astrocytoma cells assessed as increase in intracellular calcium mobilization after 1 hr by Fluo-4 AM dye based fluorescence assay. Format: functional, cell-based. An outline of the steps:
as §2

Assay [16] is filed under the species Homo sapiens. Kind of assay: Selectivity ratio of EC50 for P2Y2 receptor Y114F mutant (unknown origin) to EC50 for wild type P2Y2 receptor (unknown origin).
The species entered for assay [17] is Homo sapiens. The experiment in a line: Selectivity ratio of EC50 for P2Y2 receptor F261A mutant (unknown origin) to EC50 for wild type P2Y2 receptor (unknown origin).
The species entered for assay [18] is Homo sapiens. Kind of assay: Selectivity ratio of EC50 for P2Y2 receptor Y268F mutant (unknown origin) to EC50 for wild type P2Y2 receptor (unknown origin).
The species entered for assay [19] is Homo sapiens. Kind of assay: Selectivity ratio of EC50 for P2Y2 receptor F111A mutant (unknown origin) to EC50 for wild type P2Y2 receptor (unknown origin).
Assay [20] concerns P2Y purinoceptor 2 (Homo sapiens), P41231 [F261A]. The experiment in a line: Agonist activity at P2Y2 receptor F261A mutant (unknown origin) expressed in human 1321N1 astrocytoma cells assessed as increase in intracellular calcium mobilization after 1 hr by Fluo-4 AM dye based fluorescence assay. Format: functional, cell-based. The essentials: as §2
P2Y purinoceptor 2 (Homo sapiens), P41231 [F261A], sequence (P41231 whole entry F261A): as the sequence (P41231 whole entry) above, with F261A counted along it
The species named for assay [21] is Homo sapiens. Kind of assay: Selectivity ratio of EC50 for P2Y2 receptor H184A mutant (unknown origin) to EC50 for wild type P2Y2 receptor (unknown origin).
For assay [22], the system named is P2Y purinoceptor 2 (Homo sapiens), P41231 [Y114F]. The experiment in a line: Agonist activity at P2Y2 receptor Y114F mutant (unknown origin) expressed in human 1321N1 astrocytoma cells assessed as increase in intracellular calcium mobilization after 1 hr by Fluo-4 AM dye based fluorescence assay. Format: functional, cell-based. The essentials:
as §2

The test system of assay [23] is P2Y purinoceptor 2 (Homo sapiens), P41231 [R110A]. The experiment in a line: Agonist activity at P2Y2 receptor R110A mutant (unknown origin) expressed in human 1321N1 astrocytoma cells assessed as increase in intracellular calcium mobilization after 1 hr by Fluo-4 AM dye based fluorescence assay. It is filed as functional, cell-based. An outline of the steps:
as §2

Assay [24] has as its target P2Y purinoceptor 2 (Homo sapiens, UniProt P41231, Y288F). Kind of assay: (§3) Agonist activity at P2Y2 receptor Y288F mutant (unknown origin) expressed in human 1321N1 astrocytoma cells assessed as increase in intracellular calcium mobilization after 1 hr by Fluo-4 AM dye based fluorescence assay. It is filed as functional, cell-based. An outline of the steps: as §2
The subject of assay [25] is P2Y purinoceptor 2 (Homo sapiens), P41231 [R292A]. Kind of assay: Agonist activity at P2Y2 receptor R292A mutant (unknown origin) expressed in human 1321N1 astrocytoma cells assessed as increase in intracellular calcium mobilization after 1 hr by Fluo-4 AM dye based fluorescence assay. It is filed as functional, cell-based. The essentials:
as §2

The species entered for assay [26] is Homo sapiens. The experiment in a line: Selectivity ratio of EC50 for P2Y2 receptor Y269F mutant (unknown origin) to EC50 for wild type P2Y2 receptor (unknown origin).
For assay [27], the species on record is Homo sapiens. The experiment in a line: Selectivity ratio of IC50 for P2Y2 receptor Y268F mutant (unknown origin) to IC50 for wild type P2Y2 receptor (unknown origin). An outline of the steps:
(§4)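 Human P2Y2R, wild type or single point mutant, retrovirally transduced into 1321N1 astrocytoma cells and selected with G418. Cells were seeded at 50000/well overnight, loaded with fluo-4 AM for 1 h in HBSS, and preincubated with antagonist for 30 min. UTP was then injected at its EC80 for that cell line. Calcium fluorescence was read at ex 488/em 525 nm. IC50 was fitted by nonlinear regression (n ≥ 3), and the ratio was taken as mutant IC50 over wild-type IC50.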

For assay [28], the species on record is Homo sapiens. Kind of assay: Selectivity ratio of IC50 for P2Y2 receptor Y288F mutant (unknown origin) to IC50 for wild type P2Y2 receptor (unknown origin). The essentials:
as §4

The species named for assay [29] is Homo sapiens. The experiment in a line: Selectivity ratio of IC50 for P2Y2 receptor R194H mutant (unknown origin) to IC50 for wild type P2Y2 receptor (unknown origin).
For assay [30], the species on record is Homo sapiens. Kind of assay: Selectivity ratio of IC50 for P2Y2 receptor F261A mutant (unknown origin) to IC50 for wild type P2Y2 receptor (unknown origin).
The species entered for assay [31] is Homo sapiens. The experiment in a line: Selectivity ratio of IC50 for P2Y2 receptor Y114F mutant (unknown origin) to IC50 for wild type P2Y2 receptor (unknown origin). An outline of the steps:
as §4

The subject of assay [32] is P2Y purinoceptor 2 (Homo sapiens), P41231 [Y288F]. The description is as §3. It is filed as functional, cell-based. The essentials: as §2

Activity calls are given as the source filed them. No cut-off for these calls is given here.

P2Y purinoceptor 2 (Homo sapiens), P41231 [Y114F], sequence (P41231 whole entry Y114F): as the sequence (P41231 whole entry) above, with Y114F counted along it
P2Y purinoceptor 2 (Homo sapiens), P41231 [R110A], sequence (P41231 whole entry R110A): as the sequence (P41231 whole entry) above, with R110A counted along it
P2Y purinoceptor 2 (Homo sapiens), P41231 [R292A], sequence (P41231 whole entry R292A): as the sequence (P41231 whole entry) above, with R292A counted along it
P2Y purinoceptor 2 (Homo sapiens), P41231 [R265A], sequence (P41231 whole entry R265A): as the sequence (P41231 whole entry) above, with R265A counted along it
P2Y purinoceptor 2 (Homo sapiens), P41231 [Y288A], sequence (P41231 whole entry Y288A): as the sequence (P41231 whole entry) above, with Y288A counted along it
P2Y purinoceptor 2 (Homo sapiens, UniProt P41231, S193A), sequence (P41231 whole entry S193A): as the sequence (P41231 whole entry) above, with S193A counted along it
P2Y purinoceptor 2 (Homo sapiens, UniProt P41231, Y288F), sequence (P41231 whole entry Y288F): as the sequence (P41231 whole entry) above, with Y288F counted along it
P2Y purinoceptor 2 (Homo sapiens), P41231 [Y288F], sequence (P41231 whole entry Y288F): as the sequence (P41231 whole entry) above, with Y288F counted along it

For `Cc1cccc(Nc2ccc(Nc3cc(S(=O)(=O)O)c(N)c4c3C(=O)c3ccccc3C4=O)cc2C(=O)O)c1C`, the inhibition result (in assay [1]; at P2Y purinoceptor 2 [2]; in the assay filed under Homo sapiens [3]) was “Active” each time.

As to `Nc1c(S(=O)(=O)O)cc(Nc2ccccc2)c2c1C(=O)c1ccccc1C2=O`, the inhibition entry (in assay [1]; on P2Y purinoceptor 2 [2]; in the assay listed under Homo sapiens [3]; in the assay listed under Homo sapiens [4]) was “Active” throughout.

Broadly, the EC50 is the concentration that produces a half-maximal response. Consider `O=c1ccn([C@@H]2O[C@H](COP(=O)(O)OP(=O)(O)OP(=O)(O)O)[C@@H](O)[C@H]2O)c(=O)[nH]1` [URIDINE TRIPHOSPHATE], for which the Ratio EC50 is 10 to 50 in the assay filed under Homo sapiens [5]; 150 in the assay listed under Homo sapiens [7]; 350 in the assay filed under Homo sapiens [9]; 10 to 50 in the assay filed under Homo sapiens [10]; 50 in the assay filed under Homo sapiens [13]; 300 in the assay filed under Homo sapiens [16]. In addition, the Ratio EC50 in the assay filed under Homo sapiens [17] is 100; in the assay filed under Homo sapiens [18], 10 to 50; in the assay filed under Homo sapiens [19], 10 to 50; in the assay filed under Homo sapiens [21], > 100; in the assay filed under Homo sapiens [26] it was 10 to 50. The 50% effective concentration (EC50) came to 5.61 nM on P2Y purinoceptor 2 [6], 70.6 nM on P2Y purinoceptor 2 [8], 996 nM on P2Y purinoceptor 2 [12] and 911 nM on P2Y purinoceptor 2 [24]. Besides, the result in assay [11], in assay [15], in assay [23] and in assay [25] was inactive. Moreover, the result (in the assay listed under Homo sapiens [14]; in assay [20]; in assay [22]) was Active.

With `CSc1nc(N)c2ncn([C@@H]3O[C@H](COP(=O)(O)OP(=O)(O)OP(=O)(O)O)[C@@H](O)[C@H]3O)c2n1`, the Ratio EC50 in the assay listed under Homo sapiens [9] was 350.

With `Nc1ncnc2c1ncn2[C@@H]1O[C@H](COP(=O)(O)OP(=O)(O)OP(=O)(O)O)[C@@H](O)[C@H]1O`, the Ratio EC50 in the assay filed under Homo sapiens [9] was determined as 350.

As to `Nc1c(S(=O)(=O)O)cc(Nc2ccc(Nc3ccccc3Cl)c(C(=O)O)c2)c2c1C(=O)c1ccccc1C2=O`, the inhibition result on P2Y purinoceptor 2 [2] was “Active”.

For `Cc1ccc2c(c1)C=Cc1cc(C)ccc1C2c1cn(Cc2ccc(C(=O)Nc3nnn[nH]3)o2)c(=O)[nH]c1=S`, the Ratio IC50 in the assay filed under Homo sapiens [27], in the assay filed under Homo sapiens [28], in the assay listed under Homo sapiens [29], in the assay filed under Homo sapiens [30] and in the assay listed under Homo sapiens [31] was < 3 throughout. In addition, on P2Y purinoceptor 2 [2], the inhibition entry is “Active”.

`Nc1ncnc2c1ncn2[C@@H]1O[C@H](COP(=O)(O)OP(=O)(O)OP(=O)(O)OP(=O)(O)OC[C@@H]2O[C@H](n3cnc4c(N)ncnc43)[C@@H](O)[C@H]2O)[C@@H](O)[C@H]1O`: the Ratio EC50 was > 4000 in the assay filed under Homo sapiens [9] and 25 in the assay filed under Homo sapiens [13]. Moreover, the result (in assay [11]; in the assay listed under Homo sapiens [14]; in assay [15]; in assay [20]; in assay [22]; in assay [23]) was inactive. Moreover, the outcome in assay [32] and in assay [25] was inactive.
